Measurements taken from ChEMBL document CHEMBL1275555, “Genetic heterogeneity in pbp genes among clinically isolated group B Streptococci with reduced penicillin susceptibility” (2008).
Values after ≈ are worked out from the molar mass of the structure shown.

Assays:
[1] = tested on: Streptococcus sp. 'group B'; experiment: Antimicrobial activity against Group B streptococcus serotype Ib C2 harboring E63K mutation in PBP 2A and L41S mutation in PBP 1B by broth microdilution method; type: functional
In short: (§1)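 Broth microdilution MICs following CLSI guidelines, using a commercial panel system; GBS clinical isolates and reference strains grown in Todd-Hewitt broth at 37°C. Each strain tested five times to confirm reproducibility, with S. pneumoniae ATCC 49619 as quality-control strain. No β-lactamase activity by acidimetric method in any strain.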

[2] = tested on: Streptococcus sp. 'group B'; experiment: Antimicrobial activity against Group B streptococcus serotype VI R5 harboring F395L, V405A, R433H, H438Y, and G648A mutations in PBP 2X and T567I mutation in PBP 2B by broth microdilution method; type: functional; in short: as §1
[3] = tested on: Streptococcus sp. 'group B'; experiment: Antimicrobial activity against Group B streptococcus serotype Ia R7 harboring T77I, F395V and S353F in PBP 2X; V80A and G613R in PBP 2B; and L45P, N163K, N723S and Y470F in PBP 1A by broth microdilution method; type: functional; in short: as §1
[4] = tested on: Streptococcus sp. 'group B'; experiment: Antimicrobial activity against Group B streptococcus serotype VI N4 harboring E63K mutation in PBP 2A and L41S mutation in PBP 1B by broth microdilution method; type: functional; in short: as §1
[5] = tested on: Streptococcus sp. 'group B'; experiment: Antimicrobial activity against Group B streptococcus R8 harboring T77I, S353F and A514V in PBP 2X; V80A and G613R in PBP 2B; and L45P, N163K, N723S and G527V in PBP 1A by broth microdilution method; type: functional; in short: as §1
[6] = tested on: Streptococcus sp. 'group B'; experiment: Antimicrobial activity against Group B streptococcus serotype Ib R3 harboring Q557E, A400V mutations in PBP 2X and T567I, G539E mutations in PBP 2B by broth microdilution method; type: functional; in short: as §1
[7] = tested on: Streptococcus sp. 'group B'; experiment: Antimicrobial activity against Group B Streptococcus serotype Ia N1 harboring E63K mutation in PBP 2A and L41S mutation in PBP 1B by broth microdilution method; type: functional; in short: as §1
[8] = tested on: Streptococcus sp. 'group B'; experiment: Antimicrobial activity against Group B streptococcus serotype VI R6 harboring F395L, V405A, R433H, H438Y, A374V and G648A mutations in PBP 2X and T567I mutation in PBP 2B by broth microdilution method; type: functional; in short: as §1
[9] = tested on: Streptococcus sp. 'group B'; experiment: Antimicrobial activity against Group B Streptococcus serotype V harboring E63K mutation in PBP 2A and L41S mutation in PBP 1B by broth microdilution method
[10] = tested on: Streptococcus sp. 'group B'; experiment: Antimicrobial activity against Group B streptococcus serotype VI R2 harboring F395L, V405A, R433H, H438Y, and G648A mutations in PBP 2X and T567I mutation in PBP 2B by broth microdilution method; type: functional; in short: as §1
[11] = tested on: Streptococcus sp. 'group B'; experiment: Antimicrobial activity against Group B streptococcus serotype VI R1 harboring F395L, V405A, R433H, H438Y, and G648A mutations in PBP 2X and T567I mutation in PBP 2B by broth microdilution method; type: functional; in short: as §1
[12] = tested on: Streptococcus sp. 'group B'; experiment: Antimicrobial activity against Group B Streptococcus serotype III NEM 316 by broth microdilution method; type: functional
In short: (§2)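 Broth microdilution MICs read on a commercial dried panel system (type 3J), following CLSI guidelines. Isolates were grown in Todd-Hewitt broth at 37°C. Each strain was tested five times for reproducibility, with S. pneumoniae ATCC 49619 as the quality-control strain. β-lactamase activity was checked by the acidimetric method.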

[13] = tested on: Streptococcus sp. 'group B'; experiment: Antimicrobial activity against Group B streptococcus serotype VI R4 harboring Q557E mutation in PBP 2X and T567I, Y262N mutations in PBP 2B by broth microdilution method; type: functional; in short: as §1
[14] = tested on: Streptococcus sp. 'group B'; experiment: Antimicrobial activity against Group B streptococcus serotype III N3 by broth microdilution method; type: functional; in short: as §2
[15] = tested on: Streptococcus sp. 'group B'; experiment: Antimicrobial activity against Group B streptococcus serotype Ib N2 harboring E63K mutation in PBP 2A and L41S mutation in PBP 1B by broth microdilution method; type: functional; in short: as §1
[16] = tested on: Streptococcus sp. 'group B'; experiment: Antimicrobial activity against Group B streptococcus serotype V C1 harboring E63K mutation in PBP 2A and L41S mutation in PBP 1B by broth microdilution method; type: functional; in short: as §1

Structure (SMILES) | MIC [1] [µg/mL] | MIC [2] [µg/mL] | MIC [3] [µg/mL] | MIC [4] [µg/mL] | MIC [5] [µg/mL] | MIC [6] [µg/mL] | MIC [7] [µg/mL] | MIC [8] [µg/mL] | MIC [9] [µg/mL] | MIC [10] [µg/mL] | MIC [11] [µg/mL] | MIC [12] [µg/mL] | MIC [13] [µg/mL] | MIC [14] [µg/mL] | MIC [15] [µg/mL] | MIC [16] [µg/mL]
CN(C)[C@@H]1C(O)=C(C(N)=O)C(=O)[C@@]2(O)C(O)=C3C(=O)c4c(O)cccc4[C@@](C)(O)[C@H]3C[C@@H]12 [TETRACYCLINE] | ≤ 0.5 | > 4 | > 4 | > 4 | > 4 | ≤ 0.5 | > 4 | > 4 | > 4 | > 4 | > 4 | ≤ 0.5 | > 4 | > 4 | ≤ 0.5 | > 4
CC[C@H]1OC(=O)[C@H](C)[C@@H](O[C@H]2C[C@@](C)(OC)[C@@H](O)[C@H](C)O2)[C@H](C)[C@@H](O[C@@H]2O[C@H](C)C[C@H](N(C)C)[C@H]2O)[C@](C)(OC)C[C@@H](C)C(=O)[C@H](C)[C@@H](O)[C@]1(C)O [CLARITHROMYCIN] | ≤ 0.12 | ≤ 0.12 | 2 (≈ 2.67 µM) | ≤ 0.12 | 1 (≈ 1.34 µM) | ≤ 0.12 | ≤ 0.12 | ≤ 0.12 | ≤ 0.12 | ≤ 0.12 | ≤ 0.12 | ≤ 0.12 | > 2 | ≤ 0.12 | ≤ 0.12 | ≤ 0.12
CO/N=C(\C(=O)N[C@@H]1C(=O)N2C(C(=O)[O-])=C(C[n+]3ccn4ncccc43)CS[C@H]12)c1nsc(N)n1 [CEFOZOPRAN] | 0.12 (≈ 0.233 µM) | 0.5 (≈ 0.97 µM) | 2 (≈ 3.88 µM) | 0.12 (≈ 0.233 µM) | 1 (≈ 1.94 µM) | 1 (≈ 1.94 µM) | 0.12 (≈ 0.233 µM) | 0.5 (≈ 0.97 µM) | 0.12 (≈ 0.233 µM) | 1 (≈ 1.94 µM) | 0.5 (≈ 0.97 µM) | 0.12 (≈ 0.233 µM) | 0.5 (≈ 0.97 µM) | 0.12 (≈ 0.233 µM) | 0.12 (≈ 0.233 µM) | 0.12 (≈ 0.233 µM)
CN(C)CCn1nnnc1SCC1=C(C(=O)O)N2C(=O)[C@@H](NC(=O)Cc3csc(N)n3)[C@H]2SC1 [CEFOTIAM] | ≤ 0.5 | 2 (≈ 3.8 µM) | > 4 | ≤ 0.5 | > 4 | 4 (≈ 7.61 µM) | ≤ 0.5 | 4 (≈ 7.61 µM) | ≤ 0.5 | 4 (≈ 7.61 µM) | 4 (≈ 7.61 µM) | ≤ 0.5 | 4 (≈ 7.61 µM) | ≤ 0.5 | ≤ 0.5 | ≤ 0.5
CC1(C)S[C@@H]2[C@H](NC(=O)[C@H](N)c3ccccc3)C(=O)N2[C@H]1C(=O)O [AMPICILLIN] | 0.25 (≈ 0.715 µM) | 0.5 (≈ 1.43 µM) | 0.5 (≈ 1.43 µM) | 0.12 (≈ 0.343 µM) | 0.5 (≈ 1.43 µM) | 0.25 (≈ 0.715 µM) | 0.12 (≈ 0.343 µM) | 0.5 (≈ 1.43 µM) | 0.12 (≈ 0.343 µM) | 0.5 (≈ 1.43 µM) | 0.5 (≈ 1.43 µM) | 0.12 (≈ 0.343 µM) | 0.25 (≈ 0.715 µM) | 0.12 (≈ 0.343 µM) | 0.25 (≈ 0.715 µM) | 0.12 (≈ 0.343 µM)
CO/N=C(\C(=O)N[C@@H]1C(=O)N2C(C(=O)[O-])=C(C[N+]3(C)CCCC3)CS[C@H]12)c1csc(N)n1 [CEFEPIME] | ≤ 0.5 | 1 (≈ 2.08 µM) | 2 (≈ 4.16 µM) | ≤ 0.5 | 1 (≈ 2.08 µM) | ≤ 0.5 | ≤ 0.5 | 1 (≈ 2.08 µM) | ≤ 0.5 | 1 (≈ 2.08 µM) | 1 (≈ 2.08 µM) | ≤ 0.5 | 1 (≈ 2.08 µM) | ≤ 0.5 | ≤ 0.5 | ≤ 0.5
CCC[C@@H]1C[C@@H](C(=O)N[C@@H]([C@H]2O[C@H](SC)[C@H](O)[C@@H](O)[C@H]2O)[C@H](C)Cl)N(C)C1 [CLINDAMYCIN] | ≤ 0.12 | ≤ 0.12 | ≤ 0.12 | ≤ 0.12 | ≤ 0.12 | ≤ 0.12 | ≤ 0.12 | ≤ 0.12 | ≤ 0.12 | ≤ 0.12 | ≤ 0.12 | ≤ 0.12 | > 1 | ≤ 0.12 | ≤ 0.12 | ≤ 0.12
